High-throughput results: PubChem BioAssay, several laboratories
Apaf1 inhib: inhibitors of human Apaf-1 apoptosome | O14727 | reconstituted apoptosome caspase-3 activity, DEVD-Rh110 fluorescence | inhibition, % at 20 µM | hit rate 0.71% among 330,000; active = inhibition of at least 40% at 20 µM;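 note: plate controls were DMSO wells for no effect and DEVD-CHO caspase inhibitor wells for full effect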
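System – cell-free apoptosome with Apaf-1, procaspase-3 and caspase-9 · Buffer or medium – pH 7.5 Hepes buffer with CHAPS, BSA, DTT · Also added – cytochrome c with DEVD-Rh110 · Times – 30 min compound preincubation, 50 min activation, room temperature · Technique – Rh110 fluorescence intensity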
GSTO1 inh: GSTO1 inhibition, counter-screen for RBBP9 inhibitors | hit rate 1.1% among 300,000 | AID 1974 | P78417 | inhibition, % at 5.96 µM | recombinant GSTO1, activity-based probe fluorescence polarization;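 active = inhibition above the campaign mean inhibition plus 3 SD, cut at about 35% in these data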;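 note: 0% = GSTO1-1 with DMSO and 100% = wells lacking GSTO1-1 enzyme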
Target sequence (P78417 whole entry, looked up): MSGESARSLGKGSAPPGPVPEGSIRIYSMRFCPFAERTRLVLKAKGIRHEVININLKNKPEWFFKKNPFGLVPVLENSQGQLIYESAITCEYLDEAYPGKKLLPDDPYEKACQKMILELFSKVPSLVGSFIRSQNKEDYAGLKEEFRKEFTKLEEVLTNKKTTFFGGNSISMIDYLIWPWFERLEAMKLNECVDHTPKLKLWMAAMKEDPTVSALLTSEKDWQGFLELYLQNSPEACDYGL
UBC9 SUMO inh: SUMOylation inhibition; P63279; HTRF SUMOylation assay, SAE1/SAE2 + UBC9, in vitro; inhibition, % at 35 µM; hit rate 0.36% among 290,000; AID 2006; in the data active = inhibition above about 50%, passing the limit was not always enough
Target sequence (P63279 whole entry, looked up): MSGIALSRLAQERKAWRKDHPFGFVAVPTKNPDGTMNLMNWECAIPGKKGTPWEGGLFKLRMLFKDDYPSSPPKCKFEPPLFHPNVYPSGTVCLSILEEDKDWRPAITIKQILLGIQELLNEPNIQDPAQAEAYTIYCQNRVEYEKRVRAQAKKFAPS
HKDC1 inh: inhibitors of human hexokinase HKDC1 | recombinant HKDC1, G6PDH/diaphorase resazurin coupled fluorescence | Q2TB90 | hit rate 0.16% among 340,000 | inhibition, % at 20 µM;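 active = inhibition above about 35% when tested at 20 µM, limit read from the data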;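 note: plate controls were DMSO wells with enzyme for no effect and DMSO wells lacking enzyme for full effect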
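test system = in-house recombinant HK5 (HKDC1) enzyme | amount = HKDC1 at 5 µg/mL | control set = DMSO-enzyme wells negative, buffer-substituted wells positive | compound = one dose of 20 µM, 1% DMSO | schedule = reaction time 90 min, room temperature, protected from light | technique = resorufin fluorescence at 613 nm | reagent = glucose with 1 mM ATP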
DTT redox prof: compounds producing H2O2 with reducing agent – biochemical, NIH compound library profiling, artefact control for MLSCN library redox annotation, primary screen | DTT-dependent redox cycling H2O2, phenol red/HRP absorbance; 100% = 100 µM peroxide control, 0% = buffer | activation, % at 10 µM | hit rate 0.03% among 200,000;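 active = activation of at least 50% relative to the plate's high and low controls in the primary single-dose screen; inactive = activation below 50%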;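 note: compound incubated with DTT at 0.8 mM final as the reducing agent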
GSTO1 inh conf: GSTO1 (human) inhibition, confirmation; shares compounds with GSTO1 inh; hit rate 54% among 2,400; recombinant GSTO1, probe fluorescence polarization; inhibition, % at 5.96 µM;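 active = inhibition above the primary screen's cutoff, its mean inhibition plus 3 SD, cut at about 35% in these data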;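 note: loss of polarization as inhibitors block binding of rhodamine sulfonate ester activity probe; 0% = GSTO1 with DMSO and 100% = wells lacking GSTO1 enzyme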
Active calls of the source: *; ? = inconclusive; / = no result given; ! = repeats disagree. In the library only some 1.4% were active in any assay of this set; here they are far more common.

SMILES | Apaf1 inhib | GSTO1 inh | UBC9 SUMO inh | HKDC1 inh | DTT redox prof | GSTO1 inh conf
COc1cc(/C=N/NS(=O)(=O)c2ccc(C)c([N+](=O)[O-])c2)cc([N+](=O)[O-])c1O | 0 | 12 | -23 | 3 | / | /
CC(=O)c1cccc(NC(=O)C(C)OC(=O)c2ccc(Br)o2)c1 (configuration not stated) | -7 | / | / | -1 | / | /
O=C(NNC1CC(=O)N(c2ccc(Br)cc2)C1=O)c1cccnc1 (configuration not stated) | -17 | 1 | -10 | -3 | -1 | /
CCOC(=O)c1c(C)[nH]c(C)c1C(=O)COC(=O)c1cccc(S(=O)(=O)NC)c1 | -2 | 40* | 9 | 3 | 2 | 22
N/C(=N\NS(=O)(=O)c1ccc(Cl)cc1)c1ccccn1 | -11 | -2 | / | -9 | / | /
O=C(Nc1nc(-c2ccco2)c(-c2ccco2)s1)c1cnccn1 | 26 | 45* | / | 5 | / | 10
COc1ccc2ccc3c(c2c1)N=C[C@]1(O3)N(C)c2ccccc2C1(C)C | 24 | 86* | 89 | 11 | 2 | 4
CN(C)c1ccc(C(=O)NCC(c2cccs2)N2CCOCC2)cc1 (configuration not stated) | 11 | / | / | -3 | / | /
O=[N+]([O-])c1ccc2[nH]c(O)c(N=NC(=S)Nc3cccnc3)c2c1 | 1 | 42* | / | 4 | / | 65*
CCCN(CC(=O)Nc1ccccc1OC)C(=O)c1cccc(S(=O)(=O)NCc2ccccc2)c1 | 17 | -5 | / | -1 | / | /
Nc1nnc(CC(=O)N/N=C/c2cc([N+](=O)[O-])cc(Br)c2O)s1 | -22 | 41* | 99* | -1 | -2 | 71*
COc1cccc(C(c2c(N)[nH]c(=S)[nH]c2=O)c2c(N)[nH]c(=S)[nH]c2=O)c1 | -8 | 10 | 0 | -1 | / | /
CN(CC(=O)Nc1ccc(F)cc1)C(=O)C1CCN(C(=O)Nc2ccccc2)CC1 | -1 | / | / | -5 | / | /
Nc1c(C(=O)NC2CC2)sc2nc3c(c(-c4ccco4)c12)CC/C3=C/c1ccco1 | / | 62* | ? | 28 | 4 | 37*
CC1(OC(=O)C2CCCC2)C(=O)C=C2C=C(c3ccsc3)N(CCc3ccccn3)C=C2C1=O (configuration not stated) | 33 | 49* | 24 | 24 | / | 5
Cc1ccccc1NCC(=O)N=Nc1c(O)[nH]c2ccc([N+](=O)[O-])cc12 | -16 | 45* | 18 | 1 | / | 50*
Cc1cc[n+](-c2nc3ccccc3nc2C(=C=[N-])C#N)cc1 | 17 | 47* | 36 | 10 | 2 | 35
COCCCNC(=O)c1ccccc1Oc1ccccc1 | -21 | 6 | -13 | -7 | 0 | /
Oc1ccccc1NCC(O)Cn1ccc2ccccc21 (configuration not stated) | 4 | 66* | 19 | 23 | 1 | 7
COc1cc(OC)cc(C(=O)Nc2ccn(C)n2)c1 | 0 | / | / | 1 | / | /
O=C(CSc1nnc(-c2ccco2)o1)c1ccc([N+](=O)[O-])cc1 | -8 | 47* | 14 | 1 | / | 24
O=C(CCCc1ccccc1)NCCS(=O)(=O)N1CCN(c2ccccc2F)CC1 | 9 | 2 | / | 7 | / | /
Cc1cc(N=Cc2c(O)ccc3cc(Br)ccc23)no1 | / | 46* | 30 | 24 | 0 | 23
COc1cc(S(=O)(=O)N2CCOCC2)cc(C(=O)OCC(=O)NCc2ccco2)c1OC | -10 | / | / | -6 | / | /
Cc1ccc(/C(C#N)=C\c2ccc(N3CCOCC3)o2)cc1 | -17 | 13 | 0 | -4 | 2 | /
SMILES | Apaf1 inhib | GSTO1 inh | UBC9 SUMO inh | HKDC1 inh | DTT redox prof | GSTO1 inh conf
CC(C)COc1ccc(C(=O)NC(CC(C)C)C(=O)O)cc1 (configuration not stated) | 0 | 8 | 19 | -5 | 0 | /
NC1=NC(=O)/C(=C\c2ccco2)S1 | -5 | 41* | / | 9 | / | 31
O=C(O)CC(CCc1ccccc1)OC1OC(CO)C(O)C(O)C1O (configuration not stated) | -24 | 53* | 39 | 1 | / | 13
CCOC(=O)COc1ccc2c(C#N)c3ccccn3c2c1 | / | / | 36 | 7 | 0 | /
O=C(Nc1cccc2cccnc12)c1ccccc1Br | -9 | -5 | / | 0 | / | /
O=[N+]([O-])c1ccc(O)c(/C=N/Nc2nn[nH]n2)c1 | 9 | 47* | -23 | -8 | -2 | 9
O=C(OCC#CCSc1nnc(-c2cccc3ccccc23)o1)c1cccc2[nH]ccc12 | -1 | / | / | -3 | / | /
CC(=O)C(=Nc1ccccc1Cl)NNc1ccc(Cl)cc1 | 23 | 40* | 6 | 5 | -2 | 10
O=C(COC(=O)c1cc(-c2ccco2)nc2ccccc12)NCc1ccccc1 | 19 | 5 | 30 | -2 | 1 | /
Cc1nnc(N/N=C/c2cc(C)n(-c3ccc(F)cc3)c2C)n1N | 7 | 50* | 27 | -9 | -2 | 2
Cc1ccc(Cl)c(NC(=O)COC(=O)c2ccccc2C(=O)c2ccc(Cl)c([N+](=O)[O-])c2)c1Cl | / | 49* | 3 | -9 | -1 | 52*
C=CCN1C(=O)NC(c2ccccc2)(C(F)(F)F)S/C1=C(\C#N)c1nnc(N2CCOCC2)n1-c1ccccc1 (configuration not stated) | 3 | 43* | 16 | 7 | 0 | 58*
O=C(COc1ccc(Br)cc1)Nc1ccccc1C(=O)NC1CC1 | 7 | -1 | / | -7 | / | /
CN(C)c1cccc(NC(=O)c2cccc3ccccc23)c1 | 6 | 38* | -11 | 2 | / | 5
COc1ccc(NC(=O)NCCC2=CCCCC2)cc1 | 1 | 64* | 0 | -6 | -1 | 10
Cn1nc([N+](=O)[O-])c(C(C#N)c2nc3ccccc3n2C)c(Cl)c1=O (configuration not stated) | 19 | 63* | 15 | -2 | 0 | 31
Oc1ccc2ccccc2c1C=NNc1ccccn1 | / | / | / | 21 | / | /
O=C1c2cccc(Cl)c2C(=O)c2c1cccc2N1CCCC1 | 32 | 44* | / | 12 | 4 | 7
Cc1ccc(-n2nc(C)c(C(=O)O)n2)c(C)c1 | -2 | 1 | -10 | -8 | 0 | /
Cc1oc2c(O)c(O)ccc2c(=O)c1-c1cnn(-c2ccccc2)c1 | 18 | 59* | 13 | 9 | 2 | 23
CCN(c1ccccc1)S(=O)(=O)c1cc(NC(=O)CSc2n[nH]c(=O)[nH]c2=O)ccc1Cl | -25 | 52* | -13 | -1 | / | 67*
Cc1noc(C)c1S(=O)(=O)Nc1ccccc1Oc1ccccc1 | -13 | 7 | 10 | 0 | / | /
NS(=O)(=O)c1ccc(CCNC(=O)c2ccc([N+](=O)[O-])s2)cc1 | 6 | 50* | -4 | -3 | / | 7
Oc1ccccc1Oc1ncc(Br)c(Cl)n1 | 4 | 49* | 1 | -2 | / | 4
C=CCN(C(=O)c1csnn1)C(C(=O)NCc1ccc(F)cc1)c1sccc1C (configuration not stated) | 1 | 6 | 0 | 0 | / | /
